Test results taken from PMC7993274 (Clinical and Translational Science, 2020).

Experiments:
[1] = Plasma PK, multiple ascending dose; assay type: in vivo, human; settings: for AUCτ (dn) / Cmax (dn): dose normalized; for AUCτ (dn) / Cmax (dn) / AUCτ / Cmax: geometric mean (CV %); for Tmax: median (range); for t1/2: arithmetic mean (SD)
[2] = Treatment-emergent adverse events, MAD period and b.i.d. cohort; assay type: in vivo, human; settings: MAD 30 mg q.d. (n = 6)
Outline: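 Double-blind, placebo-controlled study in healthy men and nonchildbearing women aged 18–55 y. The SAD period gave one fasted oral dose; the MAD period gave fed dosing q.d. for 10 days, plus a separate b.i.d. cohort. TEAEs, serious AEs and discontinuation AEs were monitored ≥28 days after the last dose. Vital signs, physical exam, 12-lead ECG, hematology, clinical chemistry and urinalysis were also recorded. Data summarized descriptively.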

[3] = MAD day 1 fed Japanese cohort 400 mg q.d.
[4] = MAD day 10 fed Japanese cohort 400 mg q.d.

Q: With `Cn1cc(-c2cn3nccc3c(-c3cnn([C@]4(CC#N)C[C@@H](C#N)C4)c3)n2)cn1` [PF‐06826647] as the compound, how does the “dose proportionality of AUCτ and Cmax” value ([1]; MAD 30–400 mg q.d.) read?
A: less‐than‐dose‐proportional

Q: What about the “dose proportionality of AUCτ and Cmax” value ([1]; MAD 400–1,200 mg q.d.) of the same compound?
A: dose‐proportional

Q: What about the “AUCτ (dn)” value ([1]; MAD day 1 fed 30 mg q.d.) of the same compound?
A: 22.1 (25) ng.hour/mL/mg

Q: And the “Cmax (dn)” value ([1]; MAD day 1 fed 30 mg q.d.)?
A: 2.8 (24) ng/mL/mg

Q: And the AUCτ ([1]; MAD day 1 fed 30 mg q.d.)?
A: 662.8 (25) ng.hour/mL

Q: What about the Cmax ([1]; MAD day 1 fed 30 mg q.d.) of the same compound?
A: 83.5 (24) ng/mL

Q: And the Tmax ([1]; MAD day 1 fed 30 mg q.d.)?
A: 3.0 (2.0–6.0) hour

Q: What about the “AUCτ (dn)” value ([1]; MAD day 1 fed 100 mg q.d.) of the same compound?
A: 18.0 (23) ng.hour/mL/mg

Q: What about the “Cmax (dn)” value ([1]; MAD day 1 fed 100 mg q.d.) of the same compound?
A: 2.7 (20) ng/mL/mg

Q: And the AUCτ ([1]; MAD day 1 fed 100 mg q.d.)?
A: 1,803.0 (23) ng.hour/mL

Q: And the Cmax ([1]; MAD day 1 fed 100 mg q.d.)?
A: 267.2 (20) ng/mL

Q: What about the Tmax ([1]; MAD day 1 fed 100 mg q.d.) of the same compound?
A: 4.0 (1.0–4.0) hour

Q: And the AUCτ ([1]; MAD day 1 fed 200 mg b.i.d., tau = 12 hours)?
A: 1,646.0 (70) ng.hour/mL

Q: And the “Cmax (dn)” value ([1]; MAD day 1 fed 200 mg b.i.d.)?
A: 1.5 (67) ng/mL/mg

Q: What about the Cmax ([1]; MAD day 1 fed 200 mg b.i.d.) of the same compound?
A: 289.8 (67) ng/mL

Q: And the Tmax ([1]; MAD day 1 fed 200 mg b.i.d.)?
A: 4.0 (2.0–6.0) hour

Q: What about the “AUCτ (dn)” value ([1]; MAD day 1 fed 400 mg q.d.) of the same compound?
A: 11.1 (67) ng.hour/mL/mg

Q: And the “Cmax (dn)” value ([1]; MAD day 1 fed 400 mg q.d.)?
A: 1.5 (33) ng/mL/mg

Q: What about the AUCτ ([1]; MAD day 1 fed 400 mg q.d.) of the same compound?
A: 4,424.0 (67) ng.hour/mL

Q: What about the Cmax ([1]; MAD day 1 fed 400 mg q.d.) of the same compound?
A: 585.9 (33) ng/mL

Q: And the Tmax ([1]; MAD day 1 fed 400 mg q.d.)?
A: 3.0 (2.0–6.0) hour

Q: What about the “AUCτ (dn)” value ([1]; MAD day 1 fed 1,200 mg q.d.) of the same compound?
A: 14.2 (20) ng.hour/mL/mg

Q: And the “Cmax (dn)” value ([1]; MAD day 1 fed 1,200 mg q.d.)?
A: 1.7 (10) ng/mL/mg

Q: What about the AUCτ ([1]; MAD day 1 fed 1,200 mg q.d.) of the same compound?
A: 17,090.0 (20) ng.hour/mL

Q: What about the Cmax ([1]; MAD day 1 fed 1,200 mg q.d.) of the same compound?
A: 2,023.0 (10) ng/mL

Q: And the Tmax ([1]; MAD day 1 fed 1,200 mg q.d.)?
A: 2.0 (2.0–4.0) hour

Q: What about the AUCτ [1, 3] of the same compound?
A: 6,038.0 (29) ng.hour/mL

Q: What about the Cmax [1, 3] of the same compound?
A: 695.5 (19) ng/mL

Q: What about the Tmax [1, 3] of the same compound?
A: 4.0 (2.0–4.0) hour

Q: And the “median Tmax” value ([1]; MAD day 10, standard meal, all doses (30–1,200 mg))?
A: 4 h

Q: What about the t1/2 ([1]; MAD day 10 fed 30 mg q.d.) of the same compound?
A: 8.8 (5.8) hour

Q: What about the “AUCτ (dn)” value ([1]; MAD day 10 fed 30 mg q.d.) of the same compound?
A: 25.1 (32) ng.hour/mL/mg

Q: What about the “Cmax (dn)” value ([1]; MAD day 10 fed 30 mg q.d.) of the same compound?
A: 2.8 (27) ng/mL/mg

Q: And the AUCτ ([1]; MAD day 10 fed 30 mg q.d.)?
A: 752.9 (32) ng.hour/mL

Q: And the Cmax ([1]; MAD day 10 fed 30 mg q.d.)?
A: 85.3 (27) ng/mL

Q: And the Tmax ([1]; MAD day 10 fed 30 mg q.d.)?
A: 4.0 (4.0–6.0) hour

Q: What about the t1/2 ([1]; MAD day 10 fed 100 mg q.d.) of the same compound?
A: 12.7 (12.7) hour

Q: And the “AUCτ (dn)” value ([1]; MAD day 10 fed 100 mg q.d.)?
A: 19.5 (33) ng.hour/mL/mg

Q: And the “Cmax (dn)” value ([1]; MAD day 10 fed 100 mg q.d.)?
A: 2.6 (30) ng/mL/mg

Q: What about the AUCτ ([1]; MAD day 10 fed 100 mg q.d.) of the same compound?
A: 1,952.0 (33) ng.hour/mL

Q: What about the Cmax ([1]; MAD day 10 fed 100 mg q.d.) of the same compound?
A: 263.2 (30) ng/mL

Q: And the Tmax ([1]; MAD day 10 fed 100 mg q.d.)?
A: 4.0 (2.0–4.0) hour

Q: And the AUCτ ([1]; MAD day 10 fed 200 mg b.i.d., tau = 12 hours)?
A: 2,010.0 (49) ng.hour/mL

Q: And the t1/2 ([1]; MAD day 10 fed 200 mg b.i.d.)?
A: 26.9 (8.1) hour

Q: And the “Cmax (dn)” value ([1]; MAD day 10 fed 200 mg b.i.d.)?
A: 1.7 (46) ng/mL/mg

Q: What about the Cmax ([1]; MAD day 10 fed 200 mg b.i.d.) of the same compound?
A: 339.5 (46) ng/mL

Q: And the Tmax ([1]; MAD day 10 fed 200 mg b.i.d.)?
A: 4.0 (2.0–4.0) hour

Q: And the t1/2 ([1]; MAD day 10 fed 400 mg q.d.)?
A: 7.5 (2.6) hour

Q: What about the “AUCτ (dn)” value ([1]; MAD day 10 fed 400 mg q.d.) of the same compound?
A: 13.6 (57) ng.hour/mL/mg

Q: What about the “Cmax (dn)” value ([1]; MAD day 10 fed 400 mg q.d.) of the same compound?
A: 1.7 (37) ng/mL/mg

Q: What about the AUCτ ([1]; MAD day 10 fed 400 mg q.d.) of the same compound?
A: 5,420.0 (57) ng.hour/mL

Q: What about the Cmax ([1]; MAD day 10 fed 400 mg q.d.) of the same compound?
A: 667.3 (37) ng/mL

Q: What about the Tmax ([1]; MAD day 10 fed 400 mg q.d.) of the same compound?
A: 4.0 (2.0–6.0) hour

Q: What about the t1/2 ([1]; MAD day 10 fed 1,200 mg q.d.) of the same compound?
A: 34.3 (21.9) hour

Q: And the “AUCτ (dn)” value ([1]; MAD day 10 fed 1,200 mg q.d.)?
A: 12.4 (31) ng.hour/mL/mg

Q: And the “Cmax (dn)” value ([1]; MAD day 10 fed 1,200 mg q.d.)?
A: 1.5 (21) ng/mL/mg

Q: And the AUCτ ([1]; MAD day 10 fed 1,200 mg q.d.)?
A: 14,890.0 (31) ng.hour/mL

Q: What about the Cmax ([1]; MAD day 10 fed 1,200 mg q.d.) of the same compound?
A: 1,855.0 (21) ng/mL

Q: What about the Tmax ([1]; MAD day 10 fed 1,200 mg q.d.) of the same compound?
A: 4.0 (2.0–4.0) hour

Q: And the t1/2 [1, 4]?
A: 7.4 (4.8) hour

Q: What about the AUCτ [1, 4] of the same compound?
A: 7,194.0 (20) ng.hour/mL

Q: What about the Cmax [1, 4] of the same compound?
A: 887.0 (11) ng/mL

Q: What about the Tmax [1, 4] of the same compound?
A: 4.0 (2.0–6.0) hour

Q: What about the plasma accumulation ([1]; after multiple dosing, q.d. and b.i.d.) of the same compound?
A: < 1.5 fold

Q: And the “steady‐state reached by” value ([1]; both q.d. and b.i.d. dosing)?
A: ≤ 2 days

Q: What about the AEs [2] of the same compound?
A: 2 n

Q: What about the “AEs leading to permanent discontinuation of study drug” value [2] of the same compound?
A: 0 n

Q: And the “AEs leading to study drug dose reduction or interruption” value [2]?
A: 0 n

Q: And the “Participants with AE” value [2]?
A: 2 (33.3) n (%)

Q: What about the “Participants with TEAEs: Alanine aminotransferase increased” value [2] of the same compound?
A: 0 n (%)

Q: And the “Participants with TEAEs: Blood creatinine increased” value [2]?
A: 0 n (%)

Q: What about the “Participants with TEAEs: Constipation” value [2] of the same compound?
A: 1 (16.7) n (%)

Q: What about the “Participants with TEAEs: Dysuria” value [2] of the same compound?
A: 0 n (%)

Q: And the “Participants with TEAEs: Gastrointestinal disorders (SOC)” value [2]?
A: 2 (33.3) n (%)

Q: What about the “Participants with TEAEs: Headache” value [2] of the same compound?
A: 0 n (%)

Q: What about the “Participants with TEAEs: Investigations (SOC)” value [2] of the same compound?
A: 0 n (%)

Q: And the “Participants with TEAEs: Nausea” value [2]?
A: 1 (16.7) n (%)

Q: And the “Participants with TEAEs: Nervous system disorders (SOC)” value [2]?
A: 0 n (%)

Q: What about the “Participants with TEAEs: Renal and urinary disorders (SOC)” value [2] of the same compound?
A: 0 n (%)

Q: And the SAEs [2]?
A: 0 n

Q: And the “Severe AEs” value [2]?
A: 0 n
